# T cruzi intra – inhibitors of intracellular Trypanosoma cruzi; AID 651903; intracellular Trypanosoma cruzi in host cells, plate reader; activity score (inhibition), % at 5.01 µM; hit rate 4.9% among 22,000; in the data active means activity score above about 55%; inconclusive means no clear call, values can overlap the other calls;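 further: parasites and compound incubated about four days before reading; 0% = median of neutral control wells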
# A1 apoptosis 2 – blocks A1, raising caspase activity; 24,000 tested, under 10 active; MEF A1-2A-BIM cells, caspase-Glo luminescence, 3 h; percent of clofoctol response, DMSO zero; AID 2465; caspase activation, % (no concentration beside the values); in the data active means caspase activation above about 5.9%; inconclusive means no clear call, values can overlap the other calls; inactive means below about 2.2%
#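 system = A1-2A-BIM-expressing MEF cells | quantity = 2500 MEF cells/well | dosing = 50 nL compound per well, pinned | schedule = overnight cell settling, then 3 h compound exposure, 37 °C | signal = luminescence from DEVD-luciferin Caspase-Glo reagent, 1:1 in 50 mM HEPES, 1 h RT | read-out = Caspase-3/7 activation, seen as rise in luminescence signal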
# INS-1E ATP HTS – rescue of cytokine-induced death in INS-1E beta cells; INS-1E cytokine-induced death, ATP luminescence, 48 h; normalised: neutral wells 0, positive control 100; protection from cytokine-induced ATP loss, % at 10 µM; hit rate 0.1% among 20,000;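 active means mean replicate protection from cytokine-induced ATP loss at least 50% and at least 75% of replicates each reaching 50%; inconclusive means meets only one of the two criteria, mean or replicate share; inactive means fails both the mean and replicate share criteria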
#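 Assay system – rat INS-1E insulinoma cell line · Quantity – 8000 cells per well · Buffer or medium – RPMI without phenol red, 5% FBS · Schedule – 48 h co-treatment, 10 min post-lysis read · Technique – luminescent ATP assay (CellTiter-Glo)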
# Numbers without * were called inactive; ? = inconclusive; · = not tested or not shown. This is one part of a sample in which hits are shown more often than they occur.
SMILES,T cruzi intra,A1 apoptosis 2,INS-1E ATP HTS
C[C@H](CO)N1C[C@H](C)[C@@H](CN(C)Cc2ccc(Cl)c(Cl)c2)Oc2c(NC(=O)Nc3ccc(C(F)(F)F)cc3)cccc2C1=O,81.7*,-1.1,-39.6
O=C(NO)c1cccc(C(=O)N/N=C/c2ccc(-n3ccnc3)cc2)c1,-21.1,0.6,9.6
C[C@@H]1CN([C@H](C)CO)C(=O)Cc2cc(NC(=O)Cc3ccccc3)ccc2O[C@H]1CN(C)Cc1ccc(C(F)(F)F)cc1,70.3*,-1.5,-5.0
C[C@@H]1CN([C@H](C)CO)C(=O)Cc2cc(N(C)C)ccc2O[C@@H]1CN(C)Cc1ccc(C(F)(F)F)cc1,-4.4,-0.8,-1.2
CC(C)(C)OC(=O)Nc1cccc(/C=N/NC(=O)c2ccccc2O)c1,-4.3,-1.1,-6.5
COC(=O)CCCCCCC(=O)N/N=C/c1cc(OC)c(OC)cc1[N+](=O)[O-],0.4,-1.4,11.3
C[C@@H]1CN([C@@H](C)CO)C(=O)c2cc(NC(=O)Nc3cccc4ccccc34)ccc2O[C@@H]1CN(C)S(=O)(=O)c1ccc(F)cc1,27.5,-1.1,-12.6
C[C@H](CO)N1C[C@H](C)[C@H](CN(C)C(=O)NC2CCCCC2)Oc2ncc(-c3cccc(C(F)(F)F)c3)cc2C1=O,?,7.1*,·
COc1ccc(O)c(/C=N/NC(=O)c2cccc(C(=O)NO)c2)c1,-17.3,-0.8,-9.6
C[C@H]1CN([C@@H](C)CO)C(=O)c2cccc(NC(=O)Nc3ccc(F)cc3)c2O[C@H]1CN(C)Cc1ccc(C(=O)Nc2ccccc2N)cc1,58.7*,·,-17.4
C[C@@H]1CCCCO[C@@H](CN(C)Cc2ccc(Cl)c(Cl)c2)[C@@H](C)CN([C@H](C)CO)C(=O)c2cc(NC(=O)C3CCCCC3)ccc2O1,87.9*,·,-42.0
C[C@@H]1CCCCO[C@@H](CN(C)Cc2ccc(C(F)(F)F)cc2)[C@@H](C)CN([C@H](C)CO)C(=O)c2cc(NC(=O)Nc3ccc4c(c3)OCO4)ccc2O1,70.4*,-1.1,-12.8
C[C@H]1CN([C@@H](C)CO)C(=O)c2cc(NC(=O)Nc3ccc4c(c3)OCO4)ccc2O[C@H]1CN(C)Cc1ccc(C(=O)O)cc1,-6.0,-0.6,·
COc1cc(O)cc(OC)c1/C=N/NC(=O)CCCCCC(=O)Nc1ccccc1O,-7.2,1.1,5.7
C[C@H]1CN([C@@H](C)CO)C(=O)Cc2cc(NC(=O)Nc3ccc(C(F)(F)F)cc3)ccc2O[C@@H]1CN(C)S(=O)(=O)c1ccc(F)cc1,35.3,0.7,0.5
C[C@@H]1CN([C@@H](C)CO)C(=O)Cc2cc(NC(=O)Nc3ccc(C(F)(F)F)cc3)ccc2O[C@@H]1CN(C)Cc1ccc(Oc2ccccc2)cc1,74.0*,-1.0,-8.4
O=C(CCCCCC(=O)N/N=C/c1cccnc1Cl)NO,·,1.5,·
COC(=O)CCCCCCC(=O)N/N=C/c1ccco1,-14.1,1.1,-3.3
C[C@H]1CN([C@@H](C)CO)C(=O)c2cccc(NS(=O)(=O)c3cn(C)cn3)c2O[C@H]1CN(C)Cc1ccc(C(F)(F)F)cc1,-6.6,0.5,0.8
C[C@@H]1CN([C@@H](C)CO)C(=O)c2cccc(NC(=O)Nc3ccc(C(F)(F)F)cc3)c2O[C@@H]1CN(C)CC1CC1,-17.5,-1.4,-18.8
COc1ccc(S(=O)(=O)Nc2ccc3c(c2)CC(=O)N([C@H](C)CO)C[C@@H](C)[C@@H](CN(C)S(=O)(=O)c2ccc(C)cc2)O3)cc1,61.3*,-1.1,8.5
C[C@H](CO)N1C[C@H](C)[C@@H](CN(C)Cc2ccc(C(=O)Nc3ccccc3N)cc2)Oc2ccc(N(C)C)cc2CC1=O,·,-0.8,·
C[C@H](CO)N1C[C@H](C)[C@H](CN(C)S(=O)(=O)c2ccccc2)Oc2ncc(C#Cc3ccccc3)cc2C1=O,48.2,1.3,·
C[C@@H]1CCCCO[C@@H](CN(C)Cc2ccc(Cl)c(Cl)c2)[C@@H](C)CN([C@@H](C)CO)C(=O)c2cc(NC(=O)Nc3cccc4ccccc34)ccc2O1,·,1.3,·
C[C@H](CO)N1C[C@H](C)[C@H](CN(C)S(=O)(=O)c2ccc(Cl)cc2)Oc2ccc(NS(=O)(=O)c3ccc(F)cc3)cc2C1=O,63.0*,1.5,-16.0
C#Cc1ccc(OC)c(OC)c1,·,0.5,·
C[C@@H]1CN([C@@H](C)CO)C(=O)c2cc(NS(=O)(=O)c3ccc(Cl)cc3)ccc2O[C@@H](C)CCCCO[C@@H]1CN(C)Cc1ccc(C(F)(F)F)cc1,·,0.6,·
C[C@@H]1CN([C@H](C)CO)C(=O)c2cccc(NC(=O)c3ccc(-c4nccs4)cc3)c2O[C@@H]1CN(C)Cc1ccc(-c2ccccc2)cc1,41.9,-1.5,-42.9

# Compound activity deposited in PubChem by Broad Institute.
